This is an account of results in ChEMBL document CHEMBL4052826, “Design and Synthesis of Novel Reactive Oxygen Species Inducers for the Treatment of Pancreatic Ductal Adenocarcinoma” (J Med Chem, 2018).

Active and inactive are the calls of the source. The rule behind the calls is not given here.

For experiment [1], the system named is MIA PaCa-2. Kind of experiment: Cytotoxicity against human MIAPaCa2 cells assessed as decrease in cell proliferation after 72 hrs by MTT assay. In kind it is functional, cell-based. As to conditions: MIA PaCa-2, 72 h. Put shortly:
(§1)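 MTT assay. Cells (3000–8000/well) attached overnight in RPMI1640 with 10% FBS; the GR line was kept with 200 nM gemcitabine. Serial dilutions (30 nM–10 μM for most lines) were applied for 72 h. MTT was added at a final 300 μg/mL for 3 h at 37°C, formazan was dissolved in DMSO and A570 read. Inhibition = (1 − OD treated/OD control) × 100. IC50 given as mean ± SD, three independent experiments.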

Another experiment relates to BXPC-3. Kind of experiment: Cytotoxicity against human BxPC3 cells assessed as decrease in cell proliferation after 72 hrs by MTT assay. In kind it is functional, cell-based. As to conditions: BXPC-3, 72 h. The essentials: as §1
The nature of experiment [2]: Cytotoxicity against HPDEC assessed as decrease in cell proliferation after 72 hrs by MTT assay. The experiment is classed as cell-based. As to conditions: Homo sapiens. Put shortly:
as §1

The next experiment concerns PANC-1. The experiment in a line: Cytotoxicity against human PANC1 cells assessed as decrease in cell proliferation after 72 hrs by MTT assay. As to conditions: PANC-1, 72 h. The experiment is classed as functional, cell-based. The essentials: as §1
Experiment [3] has as its system MIA PaCa-2. The experiment in a line: Cytotoxicity against gemcitabine-resistant human MIAPaCa2 cells assessed as decrease in cell proliferation after 72 hrs by MTT assay. In kind it is functional, cell-based. As to conditions: MIA PaCa-2, 72 h. The essentials:
as §1

Experiment [4] has as its system MIA PaCa-2. The experiment in a line: Cytotoxicity against human MIAPaCa2 cells assessed as decrease in cell proliferation after 72 hrs in presence of NAC by MTT assay. The experiment is classed as functional, cell-based. Put shortly: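 MIA PaCa-2 cells were treated for 72 h with compound in the presence of 5 mM NAC. Viability was read by MTT (final 300 μg/mL, 3 h, A570). Mean ± SD of three independent experiments.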

A short description of experiment [5]: Induction of compound colloidal behavior.
Experiment [6] relates to MIA PaCa-2. Kind of experiment: Induction of reactive oxygen species generation in human MIAPaCa2 cells at 1.1 to 10 uM after 24 hrs in presence of NAC by H2DCFDA reactivity assay. The experiment is classed as functional, cell-based. The essentials:
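H2DCFDA assay. Trypsinized MIA PaCa-2 cells in suspension were loaded with 20 μM H2DCFDA for 30 min at 37°C, washed and plated at 20,000/well. After 30 min they were treated with compound at 10, 3.3 or 1.1 μM. Fluorescence was read at 493/523 nm over time. DMSO basal and unstained controls were included. NAC pretreatment, where used, was 5 mM for 30 min. Duplicates, three independent experiments.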

Experiment [7] in a line: Induction of compound aggregation.
Experiment [8] deals with MIA PaCa-2. Kind of experiment: Inhibition of mtDNA transcription from HSP2 promoter in human MIAPaCa2 cells after 4 hrs by Bru-seq analysis. In kind it is functional, cell-based. The essentials: (§2)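 MIA PaCa-2 cells were seeded at 4×10^6 per 10 cm dish and treated the next day for 4 h, with DMSO as control. Bromouridine (2 mM final) was added for the last 30 min. Total RNA was isolated in TRIZOL, and Bru-labelled RNA was immunocaptured, made into cDNA libraries and deep-sequenced. Read-out was nascent signal across mitochondrial heavy-strand (HSP2) and light-strand (LSP) transcripts.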

For experiment [9], the system named is MIA PaCa-2. The experiment in a line: Inhibition of mtDNA transcription from LSP promoter in human MIAPaCa2 cells after 4 hrs by Bru-seq analysis. The experiment is classed as functional, cell-based. Put shortly:
as §2

Turning to `O=C(NCCC[P+](c1ccccc1)(c1ccccc1)c1ccccc1)c1ccc(NC2=CC(=O)c3ncncc3C2=O)cc1`, the half-maximal inhibitory concentration (IC50) in the experiment on MIA PaCa-2 [1] turned out to be 15.3 µM; in the experiment on BXPC-3, 21.5 µM; in experiment [2] it was 18.3 µM; in the experiment on PANC-1 it was 11.7 µM; in the experiment with MIA PaCa-2 [3], 17.7 µM.
Consider `Nc1cccc(C(=O)NCCC[P+](c2ccccc2)(c2ccccc2)c2ccccc2)c1`, for which the IC50 with MIA PaCa-2 [1], with BXPC-3 and with PANC-1 was > 30 µM each time.
Turning to `O=C1C(Nc2ccc(Oc3ccccc3)cc2)=CC(=O)c2ncncc21`, the IC50 is 3.7 µM in the experiment on MIA PaCa-2 [1], 3.6 µM in the experiment with BXPC-3 and 1.8 µM in the experiment with PANC-1.
With `COc1cc(NC2=CC(=O)c3ncncc3C2=O)cc(OC)c1OC`, the IC50 with MIA PaCa-2 [1] came out at 1.5 µM; with BXPC-3, 1.6 µM; in experiment [2], 3.2 µM; in the experiment on PANC-1 it was 0.8 µM; in the experiment on MIA PaCa-2 [3] it was 2 µM. Besides, the outcome in the experiment on MIA PaCa-2 [4] and with MIA PaCa-2 [6] was inactive. In addition, the result in experiment [5] and in experiment [7] was Active.
For the compound `COc1cc(NC2=CC(=O)c3ncncc3C2=O)cc(OC)c1`, the IC50 in the experiment with MIA PaCa-2 [1] came out at 7.7 µM; in the experiment with BXPC-3, 16.3 µM; in the experiment on PANC-1, 7.2 µM.
On to `CCc1ccc(-c2ccc(NC3=CC(=O)c4ncncc4C3=O)cc2)cc1`, for which the IC50 is 2 µM in the experiment on MIA PaCa-2 [1], 3.1 µM with BXPC-3 and 1.2 µM in the experiment with PANC-1.
For `O=C1C(Nc2cccc(B(O)O)c2)=CC(=O)c2ncncc21`, the IC50 in the experiment on MIA PaCa-2 [1] was > 10 µM; in the experiment with BXPC-3 it was > 10 µM; in the experiment with PANC-1, 9 µM.
For `Cc1ccc(-c2ccc(NC3=CC(=O)c4ncncc4C3=O)cc2F)cc1`, the IC50 was 4.6 µM in the experiment on MIA PaCa-2 [1], 5 µM in the experiment on BXPC-3 and 4.8 µM in the experiment on PANC-1.
On the same counts, the results for `Nc1ccc(-c2ccc(NC3=CC(=O)c4ncncc4C3=O)cc2)cc1` are 2.5 µM, 3.5 µM and 3.7 µM.
On the same counts, the results for `O=C1C(Nc2ccc(-c3ccc(F)cc3)cc2)=CC(=O)c2ncncc21` are 3.5 µM, 4.4 µM and 3.2 µM.
As for `NS(=O)(=O)c1ccc(NC2=CC(=O)c3ncncc3C2=O)cc1`, the IC50 with MIA PaCa-2 [1], with BXPC-3 and with PANC-1 was > 10 µM throughout.
With `O=C1C(Nc2ccc(OC(F)(F)F)cc2)=CC(=O)c2ncncc21`, the IC50 with MIA PaCa-2 [1] turned out to be 1.4 µM; with BXPC-3, 0.9 µM; with PANC-1, 0.9 µM.
For `COc1ccc(NC2=CC(=O)c3ncncc3C2=O)cc1OC`, the figures for the IC50 with MIA PaCa-2 [1], in the experiment on BXPC-3 and in the experiment with PANC-1 were 1.8 µM, 1.5 µM and 0.9 µM, respectively.
With `COC(=O)c1ccc(NC2=CC(=O)c3ncncc3C2=O)cc1`, the IC50 is 2.2 µM in the experiment with MIA PaCa-2 [1], 5.8 µM in the experiment with BXPC-3 and 1.1 µM in the experiment with PANC-1.
On to `O=C1C(Nc2ccc(CO)cc2)=CC(=O)c2ncncc21`, for which the concentration for half-maximal inhibition (IC50) in the experiment on MIA PaCa-2 [1] was 3.5 µM; in the experiment with BXPC-3, 5.7 µM; in the experiment on PANC-1, 1 µM.
Turning to `O=C(NCCC[P+](c1ccccc1)(c1ccccc1)c1ccccc1)c1cccc(NC2=CC(=O)c3ncncc3C2=O)c1`, the IC50 worked out at 21.3 µM in the experiment on BXPC-3, 24.3 µM in experiment [2], 14.3 µM in the experiment on PANC-1 and 16.2 µM in the experiment on MIA PaCa-2 [3].
For the compound `O=C1C=CC(=O)c2ncncc21`, the IC50 with MIA PaCa-2 [1] stood at 9.4 µM; in the experiment on BXPC-3 it was 19.4 µM; with PANC-1, 18 µM.
On to `Nc1ccc(C(=O)NCCC[P+](c2ccccc2)(c2ccccc2)c2ccccc2)cc1`, for which the IC50 in the experiment on MIA PaCa-2 [1], in the experiment with BXPC-3 and in the experiment with PANC-1 was > 30 µM each time.
For `COc1ccc(NC2=CC(=O)c3ncncc3C2=O)cc1`, the IC50 in the experiment with MIA PaCa-2 [1] was determined as 1.9 µM; in the experiment with BXPC-3, 1.7 µM; in the experiment on PANC-1, 0.8 µM.
Regarding `CCOC(=O)c1ccc(NC2=CC(=O)c3ncncc3C2=O)cc1`, the IC50 in the experiment on MIA PaCa-2 [1] stood at 5.5 µM; in the experiment with BXPC-3, 5.9 µM; in the experiment on PANC-1 it was 1.6 µM.
As to `COc1cccc(NC2=CC(=O)c3ncncc3C2=O)c1`, the IC50 in the experiment with MIA PaCa-2 [1] stood at 1.8 µM; in the experiment with BXPC-3, 1.8 µM; with PANC-1 it was 0.6 µM.
With `CC[C@@]1(O)C(=O)OCc2c1cc1n(c2=O)Cc2cc3ccccc3nc2-1`, the inhibition result in the experiment with MIA PaCa-2 [8] and in the experiment with MIA PaCa-2 [9] was “inactive” each time.
With `COc1ccc(-c2ccc(NC3=CC(=O)c4ncncc4C3=O)cc2)cc1`, the IC50 in the experiment on MIA PaCa-2 [1] turned out to be 2.1 µM; in the experiment with BXPC-3, 3.5 µM; in the experiment on PANC-1 it was 2.3 µM.
For the compound `NC(=O)c1ccc(NC2=CC(=O)c3ncncc3C2=O)cc1`, the IC50 was 8 µM in the experiment on MIA PaCa-2 [1], > 10 µM in the experiment with BXPC-3 and 6.3 µM with PANC-1.
`OO`: the result with MIA PaCa-2 [4] was inactive.
With `O=C1C(NCc2ccc(F)cc2)=CC(=O)c2ncncc21`, the IC50 stood at 1.7 µM in the experiment with MIA PaCa-2 [1], 1.4 µM in the experiment with BXPC-3 and 1 µM in the experiment on PANC-1.
